Laboratory results taken from ChEMBL document CHEMBL4017520, “Discovery, Structure-Activity Relationship, and Antiparkinsonian Effect of a Potent and Brain-Penetrant Chemical Series of Positive Allosteric Modulators of Metabotropic Glutamate Receptor 4” (J Med Chem, 2017).
Values belong to the molecule of their own block, whether it stands above or below them. Calls of active or inactive are those of the source. The calls are words filed in the database; no cut-off is given here.

Experiments:
[1] = Tmax in C57BL/6 mouse plasma at 10 mg/kg, po administered as single dose by LC-MS/MS analysis; type: ADME, organism-based
How it was run: (§1)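 Single-dose plasma PK after ip (10 or 30 mg/kg) or oral (10 mg/kg) dosing in rats, and oral 10 mg/kg dosing in mice. […] Values are mean ±SEM of 3 rats or 2 mice.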

[2] = Half life in Sprague-Dawley rat plasma at 30 mg/kg, ip administered as single dose by LC-MS/MS analysis; type: ADME, organism-based
How it was run: (§2)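 Single dose ip (10 or 30 mg/kg, rat) or oral (10 mg/kg, rat or mouse); plasma Cmax, Tmax, half-life, AUC0−inf derived; brain concentration and brain/plasma ratio at 30 min postdose. Mean of 3 rats or 2 mice.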

[3] = tested on: Brain; assay: Fraction unbound in Sprague-Dawley rat brain at 30 mg/kg, ip after 120 mins; type: ADME, organism-based; conditions: in vivo, 2 h
[4] = Half life in Sprague-Dawley rat plasma at 10 mg/kg, ip administered as single dose by LC-MS/MS analysis; type: ADME, organism-based; how it was run: as §2
[5] = tested on: Mus musculus; assay: Volume of distribution in C57BL/6 mouse at 2 mg/kg, iv administered as single dose by LC-MS/MS analysis; type: ADME, organism-based; conditions: in vivo
How it was run: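 Single intravenous dose: rats 1 mg/kg, mice 2 mg/kg. Plasma concentration–time data yielded Cmax, t1/2, AUC0−∞, plasma clearance and volume of distribution. Values are mean ±SEM of 3 animals.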

[6] = Drug uptake in Sprague-Dawley rat brain at 30 mg/kg, ip after 60 mins; type: ADME, organism-based; conditions: read-out: Drug uptake
[7] = Plasma clearance in Sprague-Dawley rat at 1 mg/kg, iv administered as single dose by LC-MS/MS analysis; type: ADME, organism-based
How it was run: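 Single iv dose, 1 mg/kg in rat or 2 mg/kg in mouse; plasma PK parameters derived; brain/plasma ratio taken at 1 h postdose (rat) or 30 min postdose (mouse). Mean of 3 rats; 2 mice for mouse Cmax and brain/plasma.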

[8] = Cmax in C57BL/6 mouse plasma at 10 mg/kg, po administered as single dose by LC-MS/MS analysis; type: ADME, organism-based; set-up: dose 10 mg/kg, route oral
How it was run: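 Mice given 10 mg/kg orally. Plasma Cmax was determined and brain concentration measured at 30 min postdose. Values are the mean (±SEM) of 2 mice.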

[9] = Cmax in C57BL/6 mouse at 2 mg/kg, iv administered as single dose by LC-MS/MS analysis; type: ADME, organism-based; set-up: dose 2 mg/kg, route intravenous; conditions: in vivo
[10] = Plasma concentration in Sprague-Dawley rat at 30 mg/kg, ip after 30 mins; type: ADME, organism-based
How it was run: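 Rats dosed 30 mg/kg ip; plasma sampled over time, brain measured at 30 and 60 min; brain/plasma ratio averaged over 30 and 60 min.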

[11] = Ratio of drug level in Sprague-Dawley rat brain to plasma at 10 mg/kg, ip after 30 mins post dose administered as single dose by LC-MS/MS analysis; type: ADME, organism-based; conditions: read-out: BPR; how it was run: as §2
[12] = AUC (0 to infinity) in Sprague-Dawley rat plasma at 10 mg/kg, ip administered as single dose by LC-MS/MS analysis; type: ADME, organism-based; set-up: dose 10 mg/kg, time infinity, route intraperitoneal
How it was run: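 Rats dosed ip at 10 or 30 mg/kg. Plasma Cmax, Tmax, half-life and AUC0–inf were determined. Brain concentration was measured 30 min postdose, and brain/plasma ratio was taken at 30 min. Values are the mean (±SEM) of 3 rats.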

[13] = Tmax in Sprague-Dawley rat plasma at 10 mg/kg, ip administered as single dose by LC-MS/MS analysis; type: ADME, organism-based; how it was run: as §1
[14] = tested on: Brain; assay: Fraction unbound in Sprague-Dawley rat brain at 30 mg/kg, ip after 30 mins; type: ADME, organism-based; conditions: in vivo, 0.5 h
[15] = molecular target: Amine oxidase [flavin-containing] A (Homo sapiens, UniProt P21397); assay: Activity at MAO-A (unknown origin) up to 10 uM; type: ADME
[16] = molecular target: Metabotropic glutamate receptor 2 (Homo sapiens) (UniProt Q14416); assay: Activity at human mGlu2 receptor expressed in HEK293 cells co-expressing Gi/Gq assessed as effect on intracellular calcium level up to 10 uM after 10 mins by Fluo4-AM dye based fluorescence assay; type: functional, cell-based
How it was run: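 HEK-293 cells transiently expressing the human mGluR with a promiscuous or chimeric G protein were serum-starved 3 h and loaded 1.5 h with 1 μM Fluo4-AM. Compound alone was added in assay buffer, and calcium fluorescence (ex 485/em 525) was recorded for 10 min as agonist readout.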

[17] = molecular target: Metabotropic glutamate receptor 4 (Rattus norvegicus) (UniProt P31423); assay: Positive allosteric modulation of rat mGlu4 receptor expressed in HEK293 cells co-expressing Gi/Gq assessed as increase in glutamate-induced calcium flux preincubated for 10 mins followed by glutamate addition measured for 3 mins by Fluo4-AM dye based fluorescence assay relative to control; type: functional, cell-based
[18] = molecular target: D(2) dopamine receptor (Homo sapiens) (UniProt P14416); assay: Agonist activity at D2L receptor (unknown origin) at 10 uM
[19] = molecular target: Metabotropic glutamate receptor 4 (Homo sapiens, UniProt Q14833); assay: Positive allosteric modulation of recombinant human mGlu4 receptor expressed in HEK293 cells co-expressing chimeric Gi/Gq assessed as increase in EC20 glutamate-induced calcium flux preincubated for 10 mins followed by glutamate addition measured for 3 mins by Fluo4-AM dye based fluorescence assay relative to control; type: functional, cell-based
[20] = molecular target: Metabotropic glutamate receptor 8 (Homo sapiens) (UniProt O00222); assay: Agonist activity at human mGlu8 receptor expressed in HEK293 cells co-expressing Gi/Gq assessed as increase in intracellular calcium level at 10 uM after 10 mins by Fluo4-AM dye based fluorescence assay relative to control; type: functional, cell-based
How it was run: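 Human mGluR8 in transiently transfected HEK293 cells loaded with Fluo4-AM. Compound alone was added and fluorescence followed for 10 min. Stimulation is expressed relative to the maximal glutamate response.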

[21] = molecular target: D(1A) dopamine receptor (Homo sapiens) (UniProt P21728); assay: Agonist activity at D1 receptor (unknown origin) at 10 uM
[22] = molecular target: Metabotropic glutamate receptor 7 (Homo sapiens) (UniProt Q14831); assay: Activity at human mGlu7 receptor expressed in HEK293 cells co-expressing Gi/Gq assessed as effect on LAP4-induced intracellular calcium level up to 10 uM after 10 mins by Fluo4-AM dye based fluorescence assay; type: functional, cell-based
How it was run: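 Human mGluR7 in transfected HEK293 cells loaded with Fluo4-AM. Compound was added for 10 min, followed by L-AP4 at EC20 or EC80 in place of glutamate, and calcium fluorescence was recorded for 3 min. Results are from at least two or three independent experiments.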

[23] = molecular target: Metabotropic glutamate receptor 1 (Homo sapiens) (UniProt Q13255); assay: Activity at human mGlu1 receptor expressed in HEK293 cells co-expressing Gi/Gq assessed as effect on EC20/EC80 glutamate-induced intracellular calcium level up to 10 uM preincubated for 10 mins followed by glutamate addition measured for 3 mins by Fluo4-AM dye based fluorescence assay; type: functional, cell-based
How it was run: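 HEK-293 cells were electroporated with the human mGluR plus a promiscuous or chimeric G protein and cultured 24 h, then serum-starved 3 h. Cells were loaded 1.5 h with 1 μM Fluo4-AM in HBSS/HEPES buffer with probenecid and 0.1% BSA. Compound was added for 10 min, then glutamate at EC20 (PAM) or EC80 (NAM), and fluorescence (ex 485/em 525) was read for 3 min.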

Chain of Metabotropic glutamate receptor 2 (Homo sapiens) (Q14416 19-872 limits assumed): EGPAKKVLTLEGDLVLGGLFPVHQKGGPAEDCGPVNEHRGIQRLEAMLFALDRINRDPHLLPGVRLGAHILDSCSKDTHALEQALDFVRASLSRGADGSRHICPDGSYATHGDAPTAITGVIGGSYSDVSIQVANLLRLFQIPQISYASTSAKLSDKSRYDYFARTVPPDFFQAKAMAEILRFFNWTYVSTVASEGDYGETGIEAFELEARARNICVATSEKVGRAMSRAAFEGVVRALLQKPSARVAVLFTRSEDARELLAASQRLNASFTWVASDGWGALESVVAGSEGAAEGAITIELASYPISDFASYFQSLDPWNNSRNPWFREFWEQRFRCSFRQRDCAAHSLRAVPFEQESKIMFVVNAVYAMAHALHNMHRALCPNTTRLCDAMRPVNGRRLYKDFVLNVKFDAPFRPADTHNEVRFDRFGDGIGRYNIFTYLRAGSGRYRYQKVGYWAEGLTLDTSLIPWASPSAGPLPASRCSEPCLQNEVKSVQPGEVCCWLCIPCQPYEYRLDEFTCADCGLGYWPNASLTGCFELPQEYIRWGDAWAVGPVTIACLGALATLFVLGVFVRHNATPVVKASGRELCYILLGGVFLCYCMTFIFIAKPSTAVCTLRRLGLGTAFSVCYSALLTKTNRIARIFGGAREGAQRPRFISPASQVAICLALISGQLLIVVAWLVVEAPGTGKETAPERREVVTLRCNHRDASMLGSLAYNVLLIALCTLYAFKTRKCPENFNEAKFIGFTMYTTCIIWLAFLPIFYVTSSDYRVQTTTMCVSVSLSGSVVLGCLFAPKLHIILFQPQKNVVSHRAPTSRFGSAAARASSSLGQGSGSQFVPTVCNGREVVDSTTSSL
Chain of D(2) dopamine receptor (Homo sapiens) (P14416 whole entry): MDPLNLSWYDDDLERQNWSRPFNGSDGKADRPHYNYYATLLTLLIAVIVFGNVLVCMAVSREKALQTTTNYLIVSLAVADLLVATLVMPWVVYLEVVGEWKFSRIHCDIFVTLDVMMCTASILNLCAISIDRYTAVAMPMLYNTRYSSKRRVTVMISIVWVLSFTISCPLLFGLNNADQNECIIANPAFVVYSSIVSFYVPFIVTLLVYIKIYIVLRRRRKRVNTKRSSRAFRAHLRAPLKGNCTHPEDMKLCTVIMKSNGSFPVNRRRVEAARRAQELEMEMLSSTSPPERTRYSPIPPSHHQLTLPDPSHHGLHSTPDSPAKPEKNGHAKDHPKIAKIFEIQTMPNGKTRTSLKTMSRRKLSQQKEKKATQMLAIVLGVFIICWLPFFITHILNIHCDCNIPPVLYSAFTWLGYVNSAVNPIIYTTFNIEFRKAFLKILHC
Chain of Amine oxidase [flavin-containing] A (P21397 whole entry): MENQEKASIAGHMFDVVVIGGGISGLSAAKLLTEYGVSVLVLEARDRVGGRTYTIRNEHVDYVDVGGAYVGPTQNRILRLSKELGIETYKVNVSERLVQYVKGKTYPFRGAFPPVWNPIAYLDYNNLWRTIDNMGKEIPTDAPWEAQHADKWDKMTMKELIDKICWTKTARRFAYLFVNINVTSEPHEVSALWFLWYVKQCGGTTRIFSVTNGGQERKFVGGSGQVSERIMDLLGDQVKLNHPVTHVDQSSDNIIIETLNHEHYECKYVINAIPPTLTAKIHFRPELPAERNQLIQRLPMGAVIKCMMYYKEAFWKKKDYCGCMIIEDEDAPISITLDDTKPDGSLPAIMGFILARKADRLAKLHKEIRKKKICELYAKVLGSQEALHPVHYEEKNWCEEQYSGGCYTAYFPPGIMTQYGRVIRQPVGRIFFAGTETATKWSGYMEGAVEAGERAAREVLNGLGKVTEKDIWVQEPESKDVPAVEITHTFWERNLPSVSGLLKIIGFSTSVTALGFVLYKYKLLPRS
Chain of Metabotropic glutamate receptor 8 (Homo sapiens) (O00222 whole entry): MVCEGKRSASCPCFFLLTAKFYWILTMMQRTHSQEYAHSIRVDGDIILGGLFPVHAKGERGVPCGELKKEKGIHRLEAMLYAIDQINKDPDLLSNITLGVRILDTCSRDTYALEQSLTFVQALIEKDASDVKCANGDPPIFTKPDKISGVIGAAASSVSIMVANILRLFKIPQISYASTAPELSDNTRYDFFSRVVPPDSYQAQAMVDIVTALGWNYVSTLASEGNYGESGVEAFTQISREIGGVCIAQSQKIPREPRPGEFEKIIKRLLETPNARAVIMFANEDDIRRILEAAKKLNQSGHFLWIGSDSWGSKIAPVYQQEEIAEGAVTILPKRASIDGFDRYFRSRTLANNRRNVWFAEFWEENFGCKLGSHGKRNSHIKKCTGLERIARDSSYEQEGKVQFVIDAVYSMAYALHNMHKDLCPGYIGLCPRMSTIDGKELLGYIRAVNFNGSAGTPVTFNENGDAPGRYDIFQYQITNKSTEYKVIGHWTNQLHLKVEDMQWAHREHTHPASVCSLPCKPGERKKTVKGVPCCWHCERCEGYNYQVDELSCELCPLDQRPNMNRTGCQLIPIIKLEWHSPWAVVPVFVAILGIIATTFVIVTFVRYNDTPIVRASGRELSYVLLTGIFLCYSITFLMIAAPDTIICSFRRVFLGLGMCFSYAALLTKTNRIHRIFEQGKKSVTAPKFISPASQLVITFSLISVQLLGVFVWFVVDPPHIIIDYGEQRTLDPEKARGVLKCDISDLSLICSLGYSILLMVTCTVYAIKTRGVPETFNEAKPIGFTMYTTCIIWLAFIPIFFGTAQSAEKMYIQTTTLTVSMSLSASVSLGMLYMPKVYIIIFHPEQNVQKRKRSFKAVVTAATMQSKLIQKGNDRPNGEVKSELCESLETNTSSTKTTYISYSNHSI
Chain of Metabotropic glutamate receptor 7 (Homo sapiens) (Q14831 whole entry): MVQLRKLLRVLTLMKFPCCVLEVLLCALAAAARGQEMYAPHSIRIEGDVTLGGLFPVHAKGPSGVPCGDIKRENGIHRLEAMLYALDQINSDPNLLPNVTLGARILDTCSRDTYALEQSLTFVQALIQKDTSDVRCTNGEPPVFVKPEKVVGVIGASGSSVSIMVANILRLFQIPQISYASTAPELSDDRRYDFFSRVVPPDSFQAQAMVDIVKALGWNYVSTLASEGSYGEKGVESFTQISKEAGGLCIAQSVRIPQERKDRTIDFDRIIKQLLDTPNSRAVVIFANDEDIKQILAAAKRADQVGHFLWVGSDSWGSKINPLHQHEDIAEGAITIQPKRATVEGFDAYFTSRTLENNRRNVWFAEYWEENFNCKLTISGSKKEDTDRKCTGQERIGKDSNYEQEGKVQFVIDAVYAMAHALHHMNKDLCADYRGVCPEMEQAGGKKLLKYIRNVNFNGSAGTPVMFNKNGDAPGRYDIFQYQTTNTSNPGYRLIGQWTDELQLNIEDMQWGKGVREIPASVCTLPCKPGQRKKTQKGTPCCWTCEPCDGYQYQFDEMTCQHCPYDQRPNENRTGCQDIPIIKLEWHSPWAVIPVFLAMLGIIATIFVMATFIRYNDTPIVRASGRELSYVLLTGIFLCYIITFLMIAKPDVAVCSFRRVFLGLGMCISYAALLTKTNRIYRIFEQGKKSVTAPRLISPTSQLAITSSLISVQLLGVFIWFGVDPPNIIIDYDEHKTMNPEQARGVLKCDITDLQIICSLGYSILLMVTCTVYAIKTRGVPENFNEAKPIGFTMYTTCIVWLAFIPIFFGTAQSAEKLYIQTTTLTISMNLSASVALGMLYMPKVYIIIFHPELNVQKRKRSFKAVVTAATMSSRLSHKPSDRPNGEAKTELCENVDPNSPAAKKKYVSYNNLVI
Chain of D(1A) dopamine receptor (Homo sapiens) (P21728 whole entry): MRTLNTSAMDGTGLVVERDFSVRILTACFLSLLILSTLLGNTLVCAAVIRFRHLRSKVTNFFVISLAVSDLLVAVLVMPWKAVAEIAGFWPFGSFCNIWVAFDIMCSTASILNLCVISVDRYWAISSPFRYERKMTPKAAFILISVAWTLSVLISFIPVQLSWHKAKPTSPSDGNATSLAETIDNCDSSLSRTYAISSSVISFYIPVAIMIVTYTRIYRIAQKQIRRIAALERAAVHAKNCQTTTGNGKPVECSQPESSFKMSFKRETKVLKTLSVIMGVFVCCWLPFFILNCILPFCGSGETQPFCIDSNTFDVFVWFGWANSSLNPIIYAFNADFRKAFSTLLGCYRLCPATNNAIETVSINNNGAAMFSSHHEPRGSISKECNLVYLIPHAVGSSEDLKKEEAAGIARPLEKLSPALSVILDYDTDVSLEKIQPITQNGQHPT
Chain of Metabotropic glutamate receptor 4 (Q14833 whole entry): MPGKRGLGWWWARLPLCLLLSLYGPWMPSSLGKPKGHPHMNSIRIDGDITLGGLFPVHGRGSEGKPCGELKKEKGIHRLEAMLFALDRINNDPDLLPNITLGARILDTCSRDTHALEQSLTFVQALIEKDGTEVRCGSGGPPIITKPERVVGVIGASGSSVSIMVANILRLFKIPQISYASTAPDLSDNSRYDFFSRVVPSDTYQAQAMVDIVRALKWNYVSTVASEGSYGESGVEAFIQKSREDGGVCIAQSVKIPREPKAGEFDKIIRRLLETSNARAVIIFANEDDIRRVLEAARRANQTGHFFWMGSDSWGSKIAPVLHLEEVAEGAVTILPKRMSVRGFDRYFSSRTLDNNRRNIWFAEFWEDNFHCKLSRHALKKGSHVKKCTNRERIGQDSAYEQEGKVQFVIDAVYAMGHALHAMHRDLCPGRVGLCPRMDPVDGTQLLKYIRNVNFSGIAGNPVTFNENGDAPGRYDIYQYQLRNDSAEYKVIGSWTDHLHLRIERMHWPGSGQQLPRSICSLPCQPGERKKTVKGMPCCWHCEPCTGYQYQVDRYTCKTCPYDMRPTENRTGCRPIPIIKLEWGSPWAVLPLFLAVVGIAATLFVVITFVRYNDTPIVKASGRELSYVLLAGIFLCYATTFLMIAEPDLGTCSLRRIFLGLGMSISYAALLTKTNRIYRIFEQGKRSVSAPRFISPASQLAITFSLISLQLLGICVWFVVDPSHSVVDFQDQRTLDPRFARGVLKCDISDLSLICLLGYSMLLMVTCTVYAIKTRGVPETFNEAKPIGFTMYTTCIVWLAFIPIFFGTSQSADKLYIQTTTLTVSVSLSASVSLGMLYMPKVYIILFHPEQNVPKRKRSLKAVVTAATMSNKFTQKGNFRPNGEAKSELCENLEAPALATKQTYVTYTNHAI

- Tmax [1]: 30 min
- half-life [2]: 270 min
- Drug uptake(free) [3]: 13 ng/g
- half-life [4]: 240 min
- Vd [5]: 6 L/kg
- concentration at 1 h [6]: 12000 ng/g
- clearance [7]: 113 mL/min/kg
- Cmax [8]: 229 ng/mL
- Cmax [9]: 753 ng/mL
- concentration at 0.5 h [10]: 7400 ng/mL
- Kp at 0.5 h [11]: 3.1
- AUC(0-inf) [12]: 2240 ng·h/mL
- Tmax [13]: 15 min
- Drug uptake(free) [14]: 173 ng/g
- Activity [15]: Not Active
Compound: O/N=c1\cc(-c2cc3cccn3cn2)oc2ccc(OCCN3CCOCC3)cc12 [listing 1 of 2 here]

- Activity [16]: inactive
- Emax [17]: 75%
- Activity [18]: inactive
- Emax [19]: 77%
- Activity [20]: 23%
- Activity [21]: inactive
- Activity [22]: inactive
- Activity [23]: inactive
Compound: O/N=c1\cc(-c2cc3cccn3cn2)oc2ccc(OCCN3CCOCC3)cc12 [listing 2 of 2 here]
